# Test results reported in publication PMC7703486 (Angewandte Chemie (International ed. in English), 2020).
# Read-outs that look alike come from different tables or passages of the source.
# Assays:
# CDK2/cyclin A = CDK2/cyclin A (Homo sapiens, UniProt P24941); assay: Biochemical assay CDK2/cyclin A
# CDK1/cyclin B = CDK1/cyclin B (Homo sapiens, UniProt P06493); assay: Biochemical assay CDK1/cyclin B
# CDK1 [1] = target: T1, CDK1 (Homo sapiens, UniProt P06493); assay: Immunoblot degradation in Jurkat cells, CDK1; type: cell-based; conditions: 6 hours
# T1 sequence (P06493 whole entry): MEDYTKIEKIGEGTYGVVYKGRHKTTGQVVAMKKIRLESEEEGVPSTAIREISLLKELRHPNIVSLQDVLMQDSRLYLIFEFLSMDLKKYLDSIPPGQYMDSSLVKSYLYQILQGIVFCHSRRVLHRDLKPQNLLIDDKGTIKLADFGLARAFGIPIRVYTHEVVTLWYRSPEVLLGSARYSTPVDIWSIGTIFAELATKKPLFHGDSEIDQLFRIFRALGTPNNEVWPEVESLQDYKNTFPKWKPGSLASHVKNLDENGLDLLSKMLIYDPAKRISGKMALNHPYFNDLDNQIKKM
# CDK2 [2] = target: T2, CDK2 (Homo sapiens, UniProt P24941); assay: Immunoblot degradation in Jurkat cells, CDK2; type: cell-based; conditions: 6 hours
# How it was run: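 Jurkat cells exposed 6 h to test compound, at 1 μM in the initial degrader screen and otherwise at the indicated concentrations, then CDK2 read by immunoblot. Cereblon dependence was checked with an analogue carrying a methylated glutarimide that cannot engage cereblon, under the same 6 h conditions.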
# CDK6 [3] = target: T3, CDK6 (Homo sapiens, UniProt Q00534); assay: Immunoblot degradation in Jurkat cells, CDK6; type: cell-based; conditions: 6 hours
# T3 sequence (Q00534 whole entry): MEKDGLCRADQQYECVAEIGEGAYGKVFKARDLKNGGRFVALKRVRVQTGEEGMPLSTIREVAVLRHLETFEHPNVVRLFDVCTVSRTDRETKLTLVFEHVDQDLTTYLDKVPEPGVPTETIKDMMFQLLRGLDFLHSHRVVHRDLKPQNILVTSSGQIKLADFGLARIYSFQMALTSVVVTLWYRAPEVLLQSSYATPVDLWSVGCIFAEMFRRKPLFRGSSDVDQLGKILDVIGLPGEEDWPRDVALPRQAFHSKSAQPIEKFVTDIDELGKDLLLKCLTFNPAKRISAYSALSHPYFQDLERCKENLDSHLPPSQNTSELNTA
# CDK6 [4] = target: T3, CDK6; assay: Immunoblot degradation in OVCAR8 cells, CDK6; type: cell-based; conditions: OVCAR8 cells (Figure S2)
# CDK4 [5] = target: T4, CDK4 (Homo sapiens, UniProt P11802); assay: Immunoblot degradation in Jurkat cells, CDK4; type: cell-based; conditions: 6 hours
# T4 sequence (P11802 whole entry): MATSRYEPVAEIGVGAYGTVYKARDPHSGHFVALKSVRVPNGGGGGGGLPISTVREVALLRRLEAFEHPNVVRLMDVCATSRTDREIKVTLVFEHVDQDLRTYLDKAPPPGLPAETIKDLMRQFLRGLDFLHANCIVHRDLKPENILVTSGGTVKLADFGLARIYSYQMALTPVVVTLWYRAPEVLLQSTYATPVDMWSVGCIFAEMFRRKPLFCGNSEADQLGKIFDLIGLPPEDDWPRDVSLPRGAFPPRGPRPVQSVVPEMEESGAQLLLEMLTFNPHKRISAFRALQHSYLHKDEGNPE
# CDK5 [6] = target: T5, CDK5 (Homo sapiens, UniProt Q00535); assay: Immunoblot degradation in Jurkat cells, CDK5; type: cell-based; conditions: 6 hours
# T5 sequence (Q00535 whole entry): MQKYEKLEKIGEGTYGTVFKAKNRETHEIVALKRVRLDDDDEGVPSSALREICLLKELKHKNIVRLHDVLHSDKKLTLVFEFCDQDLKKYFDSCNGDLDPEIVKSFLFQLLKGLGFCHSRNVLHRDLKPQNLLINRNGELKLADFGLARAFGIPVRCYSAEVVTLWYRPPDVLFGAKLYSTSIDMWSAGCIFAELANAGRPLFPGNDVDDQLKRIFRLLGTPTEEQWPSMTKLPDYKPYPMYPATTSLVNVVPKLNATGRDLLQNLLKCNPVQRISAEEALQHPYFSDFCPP
# CDK7 = CDK7 (Homo sapiens, UniProt P50613); assay: Immunoblot degradation in Jurkat cells, CDK7; type: cell-based; conditions: 6 hours
# Chain of CDK7 (P50613 whole entry): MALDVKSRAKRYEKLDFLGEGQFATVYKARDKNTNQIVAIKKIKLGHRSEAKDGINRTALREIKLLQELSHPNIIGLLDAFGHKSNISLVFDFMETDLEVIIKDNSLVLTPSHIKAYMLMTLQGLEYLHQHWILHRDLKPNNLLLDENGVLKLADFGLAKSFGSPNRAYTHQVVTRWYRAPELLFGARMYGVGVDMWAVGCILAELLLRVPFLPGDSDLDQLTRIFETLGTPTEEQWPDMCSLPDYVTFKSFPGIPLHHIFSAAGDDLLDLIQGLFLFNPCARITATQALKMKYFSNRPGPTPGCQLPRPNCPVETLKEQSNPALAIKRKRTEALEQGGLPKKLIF
# CDK9 = CDK9 (Homo sapiens, UniProt P50750); assay: Immunoblot degradation in Jurkat cells, CDK9; type: cell-based; conditions: 6 hours
# Chain of CDK9 (P50750 whole entry): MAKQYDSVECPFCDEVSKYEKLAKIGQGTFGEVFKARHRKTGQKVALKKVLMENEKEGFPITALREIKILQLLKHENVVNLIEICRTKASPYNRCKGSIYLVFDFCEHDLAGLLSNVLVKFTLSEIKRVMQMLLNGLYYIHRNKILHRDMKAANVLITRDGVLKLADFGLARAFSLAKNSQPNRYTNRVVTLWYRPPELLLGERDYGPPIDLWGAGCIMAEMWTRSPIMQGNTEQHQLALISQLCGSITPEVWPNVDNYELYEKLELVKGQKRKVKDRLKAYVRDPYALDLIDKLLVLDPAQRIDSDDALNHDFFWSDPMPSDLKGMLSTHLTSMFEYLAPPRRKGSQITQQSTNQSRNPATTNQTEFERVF
# CDK4 [7] = target: T4, CDK4; assay: Immunoblot degradation in OVCAR8 cells, CDK4; type: cell-based; conditions: OVCAR8 cells (Figure S2)
# CDK7/cyclin H = CDK7/cyclin H (Homo sapiens, UniProt P50613); assay: Biochemical assay CDK7/cyclin H
# Chain of CDK7/cyclin H (P50613 whole entry): as the sequence (P50613 whole entry) above
# Chain of CDK7/cyclin H (P51946 whole entry partner): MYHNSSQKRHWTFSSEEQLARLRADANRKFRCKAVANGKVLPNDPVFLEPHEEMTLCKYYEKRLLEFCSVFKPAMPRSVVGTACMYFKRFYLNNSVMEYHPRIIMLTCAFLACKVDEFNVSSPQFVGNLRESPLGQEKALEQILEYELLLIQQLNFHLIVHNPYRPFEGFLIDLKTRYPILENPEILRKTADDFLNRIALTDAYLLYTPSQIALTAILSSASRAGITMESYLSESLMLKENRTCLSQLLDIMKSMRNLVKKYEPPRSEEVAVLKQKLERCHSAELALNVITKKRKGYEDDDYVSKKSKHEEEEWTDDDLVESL
# CDK6/cyclin D1 = CDK6/cyclin D1 (Homo sapiens, UniProt Q00534); assay: Biochemical assay CDK6/cyclin D1
# Chain of CDK6/cyclin D1 (Q00534 whole entry): as the sequence (Q00534 whole entry) above
# Chain of CDK6/cyclin D1 (P24385 whole entry partner): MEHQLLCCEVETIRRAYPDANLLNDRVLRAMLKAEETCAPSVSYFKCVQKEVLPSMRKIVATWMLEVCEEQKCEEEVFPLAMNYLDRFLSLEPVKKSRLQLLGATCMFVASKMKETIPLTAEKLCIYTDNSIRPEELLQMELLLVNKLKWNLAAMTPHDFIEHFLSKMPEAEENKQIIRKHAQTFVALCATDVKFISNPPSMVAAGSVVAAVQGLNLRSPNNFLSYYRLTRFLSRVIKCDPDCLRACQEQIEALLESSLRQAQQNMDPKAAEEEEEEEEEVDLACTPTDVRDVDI
# CDK4/cyclin D1 = CDK4/cyclin D1 (Homo sapiens, UniProt P11802); assay: Biochemical assay CDK4/cyclin D1
# Chain of CDK4/cyclin D1 (P11802 whole entry): as the sequence (P11802 whole entry) above
# Chain of CDK4/cyclin D1 (P24385 whole entry partner): as the sequence (P24385 whole entry partner) above
# CDK9/cyclin T1 = CDK9/cyclin T1 (Homo sapiens, UniProt P50750); assay: Biochemical assay CDK9/cyclin T1
# Chain of CDK9/cyclin T1 (P50750 whole entry): as the sequence (P50750 whole entry) above
# Chain of CDK9/cyclin T1 (O60563 whole entry partner): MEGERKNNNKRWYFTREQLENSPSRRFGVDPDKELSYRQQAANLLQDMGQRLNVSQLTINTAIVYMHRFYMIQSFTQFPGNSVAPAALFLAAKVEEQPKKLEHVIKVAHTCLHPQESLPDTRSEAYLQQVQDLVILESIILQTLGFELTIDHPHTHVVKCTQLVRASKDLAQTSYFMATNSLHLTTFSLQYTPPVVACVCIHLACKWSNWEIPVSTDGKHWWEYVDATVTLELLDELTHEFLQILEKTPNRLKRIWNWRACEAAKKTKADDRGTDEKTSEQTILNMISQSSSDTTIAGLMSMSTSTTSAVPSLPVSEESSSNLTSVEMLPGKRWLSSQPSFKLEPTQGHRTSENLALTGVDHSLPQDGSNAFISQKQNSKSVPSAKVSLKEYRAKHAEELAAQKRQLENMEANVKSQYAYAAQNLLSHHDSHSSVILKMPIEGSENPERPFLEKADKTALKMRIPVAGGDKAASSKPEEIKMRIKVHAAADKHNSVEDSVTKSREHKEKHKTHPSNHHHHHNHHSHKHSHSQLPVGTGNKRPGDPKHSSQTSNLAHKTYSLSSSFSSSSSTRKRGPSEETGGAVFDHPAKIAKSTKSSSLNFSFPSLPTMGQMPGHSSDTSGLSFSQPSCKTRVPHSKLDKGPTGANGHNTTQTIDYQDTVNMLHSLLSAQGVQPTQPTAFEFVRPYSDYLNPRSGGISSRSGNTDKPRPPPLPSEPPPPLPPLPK
# CDK5/p25 = CDK5/p25 (Homo sapiens, UniProt Q00535); assay: Biochemical assay CDK5/p25
# Chain of CDK5/p25 (Q00535 whole entry): as the sequence (Q00535 whole entry) above
# Chain of CDK5/p25 (Q15078 99-307 partner limits assumed): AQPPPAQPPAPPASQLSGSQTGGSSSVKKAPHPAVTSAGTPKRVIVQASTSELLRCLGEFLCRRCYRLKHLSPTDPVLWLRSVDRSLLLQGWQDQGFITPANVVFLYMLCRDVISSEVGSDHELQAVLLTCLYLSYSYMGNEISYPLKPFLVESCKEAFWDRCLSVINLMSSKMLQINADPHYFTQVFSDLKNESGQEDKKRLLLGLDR
# Aurora A [8] = target: T6, Aurora A (Homo sapiens, UniProt O14965); assay: Pulse-chase SILAC MS proteomics in OVCAR8 cells, Aurora A; type: cell-based; conditions: OVCAR8, 250 nM, 6 hours
# T6 sequence (O14965 1-403): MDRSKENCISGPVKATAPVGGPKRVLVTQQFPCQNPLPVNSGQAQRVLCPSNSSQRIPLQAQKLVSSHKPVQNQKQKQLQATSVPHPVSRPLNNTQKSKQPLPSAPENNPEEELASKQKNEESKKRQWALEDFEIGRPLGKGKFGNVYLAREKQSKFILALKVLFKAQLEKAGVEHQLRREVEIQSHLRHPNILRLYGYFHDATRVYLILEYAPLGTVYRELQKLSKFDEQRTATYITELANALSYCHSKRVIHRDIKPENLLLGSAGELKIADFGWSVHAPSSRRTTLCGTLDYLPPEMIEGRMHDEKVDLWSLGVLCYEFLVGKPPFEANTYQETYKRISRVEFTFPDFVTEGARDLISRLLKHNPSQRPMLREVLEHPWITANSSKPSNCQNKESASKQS
# JNK2 (MAPK9) = JNK2 (MAPK9) (Homo sapiens, UniProt P45984); assay: Pulse-chase SILAC MS proteomics in OVCAR8 cells, JNK2; type: cell-based; conditions: OVCAR8, 250 nM, 6 hours
# CDK2 [9] = target: T2, CDK2; assay: KINOMEscan, CDK2; type: binding; conditions: 1 μM; only CDK with potent inhibition; CDK1 not in panel
# CDK1 [10] = target: T1, CDK1; assay: Immunoblot degradation in OVCAR8 cells, CDK1; type: cell-based; conditions: 6 hours
# RSK1 (RPS6KA1) = RSK1 (RPS6KA1) (Homo sapiens, UniProt Q15418); assay: Pulse-chase SILAC MS proteomics in OVCAR8 cells, RSK1; type: cell-based; conditions: OVCAR8, 250 nM, 6 hours
# CRBN = CRBN (Homo sapiens, UniProt Q96SW2); assay: Cellular CRBN engagement assay; type: cell-based
# CDK2 [11] = target: T2, CDK2; assay: Pulse-chase SILAC MS proteomics in OVCAR8 cells, CDK2; type: cell-based; conditions: OVCAR8, 250 nM, 6 hours
# CDK2 [12] = target: T2, CDK2; assay: Immunoblot degradation in OVCAR8 cells, CDK2; type: cell-based; conditions: 6 hours
# STK33 = STK33 (Homo sapiens, UniProt Q9BYT3); assay: Pulse-chase SILAC MS proteomics in OVCAR8 cells, STK33; type: cell-based; conditions: OVCAR8, 250 nM, 6 hours
# CDK5 [13] = target: T5, CDK5; assay: Immunoblot degradation in OVCAR8 cells, CDK5; type: cell-based; conditions: 6 hours
# OVCAR8 cells = assay: Growth rate inhibition in OVCAR8 cells; type: cell-based
# Aurora A [14] = target: T6, Aurora A; assay: Biochemical activity assay Aurora A
# CDK5 [15] = target: T5, CDK5; assay: Pulse-chase SILAC MS proteomics in OVCAR8 cells, CDK5; type: cell-based; conditions: OVCAR8, 250 nM, 6 hours
# CDK2 [16] = target: T2, CDK2; assay: Immunoblot degradation in CRBN-null Jurkat cells, CDK2; type: cell-based; conditions: 6 hours
# How it was run: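 Used to test whether degradation requires cereblon: CRBN-null Jurkat cells treated 6 h with test compound, then CDK2 levels read by immunoblot.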
# more than 400 kinases = assay: KINOMEscan panel profiling; type: binding; conditions: 1 μM
# Aurora A [17] = target: T6, Aurora A; assay: Degradation in OVCAR8 cells, Aurora A; type: cell-based; conditions: OVCAR8, same conditions (Figure S3)
# [18] = read-out: CDK2/cyclin A IC50, Table 1, degraders, tested in duplicate
# [19] = read-out: CDK1/cyclin B IC50, Table 1, degraders, tested in duplicate
# [20] = read-out: CDK2 IC50, Table 2, w/cyclin A, duplicate
# [21] = read-out: CDK6 IC50, Table 2, w/cyclin D1, duplicate
# [22] = read-out: CDK4 IC50, Table 2, w/cyclin D1, duplicate
# [23] = read-out: CDK1 IC50, Table 2, w/cyclin B, duplicate
# [24] = read-out: CDK5 IC50, Table 2, w/p25, duplicate
# Chain of CDK1/cyclin B (P06493 whole entry): as the sequence (P06493 whole entry) above
# Chain of CDK1/cyclin B (P14635 whole entry partner): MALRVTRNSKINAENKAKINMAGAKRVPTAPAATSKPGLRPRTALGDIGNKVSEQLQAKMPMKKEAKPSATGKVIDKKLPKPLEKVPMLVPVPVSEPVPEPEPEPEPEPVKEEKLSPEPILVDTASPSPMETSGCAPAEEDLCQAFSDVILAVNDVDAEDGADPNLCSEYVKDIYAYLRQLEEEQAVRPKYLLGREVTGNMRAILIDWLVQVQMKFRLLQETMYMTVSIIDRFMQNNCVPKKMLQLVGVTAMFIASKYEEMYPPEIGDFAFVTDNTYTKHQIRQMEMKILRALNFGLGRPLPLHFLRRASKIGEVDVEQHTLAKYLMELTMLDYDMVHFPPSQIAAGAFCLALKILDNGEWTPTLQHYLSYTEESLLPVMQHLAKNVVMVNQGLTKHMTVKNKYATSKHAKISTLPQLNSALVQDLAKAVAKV
compound,measurement,setting,value
NC(=O)c1c(F)cccc1Nc1nc(NC2CCN(S(=O)(=O)CCNC(=O)CCOCCOCCOc3cccc4c3C(=O)N(C3CCC(=O)NC3=O)C4=O)CC2)ncc1Br (stereo not drawn) [TMX-1128],IC50,CDK2/cyclin A; [18],4.9 nM
same,IC50,CDK1/cyclin B; [19],11.6 nM
NC(=O)c1c(F)cccc1Nc1nc(NC2CCN(S(=O)(=O)CCNC(=O)CCCCCCCOc3cccc4c3C(=O)N(C3CCC(=O)NC3=O)C4=O)CC2)ncc1Br (stereo not drawn) [TMX-1162],CDK1 degradation,CDK1 [1]; 1 μM,no CDK1 degradation was observed
same,IC50,CDK2/cyclin A; [18],17.1 nM
same,CDK2 degradation,CDK2 [2]; 1 μM,induced CDK2 degradation
same,IC50,CDK1/cyclin B; [19],8.5 nM
NC(=O)c1c(F)cccc1Nc1nc(NC2CCN(S(=O)(=O)CCNC(=O)CCCCCCCCOc3cccc4c3C(=O)N(C3CCC(=O)NC3=O)C4=O)CC2)ncc1Br (stereo not drawn) [TMX-1160],CDK1 degradation,CDK1 [1]; 1 μM,no CDK1 degradation was observed
same,CDK6 degradation,CDK6 [3]; immunoblot (Figure 2B),potently degraded
same,CDK6 degradation,CDK6 [4],not degraded
same,IC50,CDK2/cyclin A; [18],28.7 nM
same,CDK4 degradation,CDK4 [5]; immunoblot (Figure 2B),potently degraded
same,CDK2 degradation,CDK2 [2]; 1 μM,induced CDK2 degradation
same,CDK5 degradation,CDK5 [6]; immunoblot (Figure 2B),potently degraded
same,CDK7 degradation,CDK7; immunoblot (Figure 2B),not degraded
same,CDK9 degradation,CDK9; immunoblot (Figure 2B),not degraded
same,IC50,CDK1/cyclin B; [19],8.5 nM
same,CDK4 degradation,CDK4 [7],not degraded
CS(=O)(=O)N1CCC(Nc2ncc(Br)c(Nc3cccc(F)c3C(N)=O)n2)CC1 [TMX-2039],enzymatic IC50 CDK7,CDK7/cyclin H; Figure 1,low nanomolar
same,enzymatic IC50 CDK2,CDK2/cyclin A; Figure 1,low nanomolar
same,enzymatic IC50 CDK6,CDK6/cyclin D1; Figure 1,low nanomolar
same,enzymatic IC50 CDK4,CDK4/cyclin D1; Figure 1,low nanomolar
same,enzymatic IC50 CDK9,CDK9/cyclin T1; Figure 1,low nanomolar
same,enzymatic IC50 CDK1,CDK1/cyclin B; Figure 1,low nanomolar
NC(=O)c1c(F)cccc1Nc1nc(NC2CCN(S(=O)(=O)CCNC(=O)CCOCCOCCOCCOCCOc3cccc4c3C(=O)N(C3CCC(=O)NC3=O)C4=O)CC2)ncc1Br (stereo not drawn) [TMX-1111],IC50,CDK2/cyclin A; [18],6.4 nM
same,IC50,CDK1/cyclin B; [19],9.5 nM
NC(=O)c1c(F)cccc1Nc1nc(Nc2ccc(S(N)(=O)=O)cc2)ncc1Br [TMX-3013],IC50,CDK2/cyclin A; [20],< 0.5 nM
same,IC50,CDK6/cyclin D1; [21],15.6 nM
same,IC50,CDK4/cyclin D1; [22],24.5 nM
same,IC50,CDK1/cyclin B; [23],0.9 nM
same,IC50,CDK5/p25; [24],0.5 nM
NC(=O)c1c(F)cccc1Nc1nc(NC2CCN(S(=O)(=O)CCNC(=O)CCOCCOCCOCCOCCOCCOCCOCCOCCOc3cccc4c3C(=O)N(C3CCC(=O)NC3=O)C4=O)CC2)ncc1Br (stereo not drawn) [TMX-1146],IC50,CDK2/cyclin A; [18],7.3 nM
same,IC50,CDK1/cyclin B; [19],15.5 nM
Cc1cc(S(N)(=O)=O)ccc1Nc1ncc(Br)c(Nc2cccc(F)c2C(N)=O)n1 [TMX-3010],"discrimination for inhibiting CDK1, CDK2, and CDK5 over CDK4 and CDK6",CDK2/cyclin A; benchmarked to CDK2 IC50 value,hundred-fold
same,IC50,CDK2/cyclin A; [20],0.7 nM
same,IC50,CDK6/cyclin D1; [21],84.1 nM
same,IC50,CDK4/cyclin D1; [22],135 nM
same,IC50,CDK1/cyclin B; [23],1.2 nM
same,IC50,CDK5/p25; [24],0.9 nM
NC(=O)c1c(F)cccc1Nc1nc(NC2CCN(S(=O)(=O)CCNC(=O)CCCCCOc3cccc4c3C(=O)N(C3CCC(=O)NC3=O)C4=O)CC2)ncc1Br (stereo not drawn) [TMX-1169],IC50,CDK2/cyclin A; [18],20.5 nM
same,IC50,CDK1/cyclin B; [19],31 nM
Cc1cc(S(=O)(=O)NCCOCCOCCOCCOCCNc2cccc3c2C(=O)N(C2CCC(=O)NC2=O)C3=O)ccc1Nc1ncc(Br)c(Nc2cccc(F)c2C(N)=O)n1 (stereo not drawn) [TMX-2172],Aurora A degradation (proteomics),Aurora A [8],effectively degraded
same,degree of degradation of JNK2 (MAPK9) (proteomics),JNK2 (MAPK9),relatively weak
same,CDK1 degradation,CDK1 [1]; 250 nM,not affected
same,CDK2 inhibition in KINOMEscan,CDK2 [9],potent inhibition
same,CDK1 degradation,CDK1 [10],remained intact
same,IC50,CDK7/cyclin H,2620 nM
same,CDK6 degradation,"CDK6 [3]; 250 nM, immunoblot",not affected
same,IC50,CDK2/cyclin A,6.5 nM
same,CDK4 degradation,"CDK4 [5]; 250 nM, immunoblot",not affected
same,degree of degradation of RSK1 (RPS6KA1) (proteomics),RSK1 (RPS6KA1),relatively weak
same,IC50,CRBN,46.9 nM
same,CDK2 degradation,CDK2 [2]; 250 nM,induced CDK2 degradation
same,IC50,CDK6/cyclin D1,2220 nM
same,CDK2 degradation (proteomics),CDK2 [11],effectively degraded
same,CDK5 degradation,CDK5 [6]; immunoblot (Figure 3A),retained the ability to degrade CDK5
same,CDK2 degradation,CDK2 [12],degraded in a dose dependent manner
same,degree of degradation of STK33 (proteomics),STK33,relatively weak
same,CDK5 degradation,CDK5 [13],degraded in a dose dependent manner
same,growth rate inhibitory effect,OVCAR8 cells,strong growth rate inhibitory effects
same,growth rate inhibitory potency relative to non-degrading control ZXH-7035,OVCAR8 cells; 72 hours,approximately 8.5 fold
same,CDK7 degradation,"CDK7; 250 nM, immunoblot",not affected
same,IC50,Aurora A [14],205 nM
same,CDK9 degradation,"CDK9; 250 nM, immunoblot",not affected
same,CDK5 degradation (proteomics),CDK5 [15],effectively degraded
same,CDK2 degradation,CDK2 [16],no CDK2 degradation was detected
same,IC50,CDK4/cyclin D1,7390 nM
same,IC50,CDK9/cyclin T1,2640 nM
same,IC50,CDK1/cyclin B,20.3 nM
same,IC50,CDK5/p25,6.8 nM
same,number of kinases with >99% inhibition compared to DMSO,more than 400 kinases,14
same,concentration needed to achieve observable Aurora A degradation,Aurora A [17],5 µM
NC(=O)c1c(F)cccc1Nc1nc(Nc2ccc(S(=O)(=O)NCCOCCOCCOCCOCCNc3cccc4c3C(=O)N(C3CCC(=O)NC3=O)C4=O)cc2)ncc1Br (stereo not drawn) [TMX-2138],IC50,"CDK7/cyclin H; read-out: CDK7/cyclin H IC50, Table 3, duplicate",286 nM
same,IC50,"CDK2/cyclin A; read-out: CDK2/cyclin A IC50, Table 3, duplicate",10.9 nM
same,IC50,"CDK6/cyclin D1; read-out: CDK6/cyclin D1 IC50, Table 3, duplicate",465 nM
same,IC50,"CDK4/cyclin D1; read-out: CDK4/cyclin D1 IC50, Table 3, duplicate",901 nM
same,IC50,"CDK9/cyclin T1; read-out: CDK9/cyclin T1 IC50, Table 3, duplicate",25.7 nM
same,IC50,"CDK1/cyclin B; read-out: CDK1/cyclin B IC50, Table 3, duplicate",8.7 nM
same,IC50,"CDK5/p25; read-out: CDK5/p25 IC50, Table 3, duplicate",7 nM
